Data published in ChEMBL document CHEMBL3525963, “Tissue distribution and elimination of [14C]apixaban in rats” (Drug Metab Dispos, 2011).

Columns and labels:
Assay type in all cases: ADME, organism-based
Set-up in all cases: dose 5 mg/kg, dosed compound name [14C]-apixaban, route oral
Conditions in all cases: in vivo
Pancreas [1] = assay: Biodistribution in female Sprague-Dawley rat pancreas at 5 mg/kg, po administered as single dose measured after 72 hrs
Outline: (§1)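 Quantitative whole-body autoradiography was run after a single 5 mg/kg (100 μCi/kg) oral gavage to fasted female or pregnant SD rats, one rat per time point. Carcasses were frozen in hexane/dry ice, and 40 µm sagittal sections were dried at −20°C for at least 48 h. Sections were exposed to a phosphor plate alongside [14C]glucose standards (0.001–6.5 µCi/g). Results are µg eq/g, with LLOQ 0.037 µg eq/g.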

Blood = assay: Biodistribution in pregnant Sprague-Dawley rat blood at 5 mg/kg, po administered as single dose measured after 8 hrs
Outline: (§2)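 Fasted pregnant SD rats (n=6, 270-319 g) each received one oral gavage dose of [14C]apixaban, 5 mg/kg (100 μCi/kg), in 0.5% Tween 80/Labrafil. One rat was killed at each of 0.5, 1, 4, 8, 24 and 48 h. Carcasses were frozen in hexane/dry ice, cut into 40 µm sagittal sections, exposed to phosphor plates and quantified against [14C]glucose standards as µg eq/g. LLOQ was 0.037 µg eq/g.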

Rattus norvegicus [2] = assay: Biodistribution in fetal kidney of pregnant Sprague-Dawley rat at 5 mg/kg, po administered as single dose measured after 48 hrs; outline: as §1
Rattus norvegicus [3] = assay: Biodistribution in female Sprague-Dawley rat kidney cortex at 5 mg/kg, po administered as single dose measured after 8 hrs
Outline: (§3)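 [14C]apixaban (20 μCi/mL in dosing solution) in 0.5% Tween 80 in Labrafil given by oral gavage to fasted female rats, 206-213 g, at 100 μCi/kg. One rat per time point was euthanized and snap-frozen. Sagittal 40 µm whole-body sections were read by QWBA phosphor imaging against [14C]glucose standards. Results are in µg eq apixaban/g, with LLOQ 0.037 μg eq/g.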

Muscle tissue = assay: Biodistribution in pregnant Sprague-Dawley rat muscle at 5 mg/kg, po administered as single dose measured after 0.5 hrs
Lung [4] = assay: Biodistribution in male Sprague-Dawley rat lung at 5 mg/kg, po administered as single dose measured after 8 hrs
Outline: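 [14C]apixaban (1.0 mg/mL, 20 μCi/mL) in 0.5% Tween 80 in Labrafil, given by oral gavage at 100 μCi/kg to male rats (225-252 g) fasted overnight through 4 h post-dose. One rat per time point. Carcasses frozen in hexane/dry ice and cut into 40 µm sagittal sections. QWBA read on phosphor plates against [14C]glucose standards, reported as µg eq/g. LLOQ 0.037 µg eq/g.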

Rattus norvegicus [5] = assay: Biodistribution in pregnant Sprague-Dawley rat kidney cortex at 5 mg/kg, po administered as single dose measured after 48 hrs; outline: as §2
Rattus norvegicus [6] = assay: Biodistribution in pregnant Sprague-Dawley rat pituitary gland at 5 mg/kg, po administered as single dose measured after 0.5 hrs
Adrenal gland = assay: Biodistribution in female Sprague-Dawley rat adrenal gland at 5 mg/kg, po administered as single dose measured after 4 hrs
Outline: (§4)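 [¹⁴C]Apixaban given by oral gavage at 5 mg/kg (100 μCi/kg) in 0.5% Tween 80 in Labrafil (1.0 mg/mL dosing solution) to rats fasted overnight through 4 h post-dose. One rat per time point; carcass frozen in hexane/dry ice. Quantitative whole-body autoradiography used 40 µm sagittal sections and a phosphor imaging plate calibrated with [¹⁴C]glucose standards (0.001–6.5 μCi/g). Read-out in µg eq apixaban/g; LLOQ 0.037 μg eq/g.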

Pancreas [7] = assay: Biodistribution in pregnant Sprague-Dawley rat pancreas at 5 mg/kg, po administered as single dose measured after 0.5 hrs
Rattus norvegicus [8] = assay: Biodistribution in female Sprague-Dawley rat pituitary gland at 5 mg/kg, po administered as single dose measured after 4 hrs; outline: as §3
Lung [9] = assay: Biodistribution in pregnant Sprague-Dawley rat lung at 5 mg/kg, po administered as single dose measured after 48 hrs
Outline: (§5)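 Pregnant SD rats (270-319 g) were fasted overnight and given one oral gavage of 5 mg/kg (100 μCi/kg) in 0.5% Tween 80 in Labrafil. One rat was euthanized per time point (0.5, 1, 4, 8, 24, 48 h) and the carcass frozen. 40 µm sagittal sections were phosphor-imaged against [14C]glucose standards and results reported as µg eq/g; LLOQ 0.037 µg eq/g.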

Harderian gland = assay: Biodistribution in female Sprague-Dawley rat harderian gland at 5 mg/kg, po administered as single dose measured after 0.5 hrs; outline: as §4
[10] = Drug level in lactating Sprague-Dawley rat milk at 5 mg/kg, po administered as single dose after 12 hrs
Rattus norvegicus [11] = assay: Biodistribution in female Sprague-Dawley rat kidney cortex at 5 mg/kg, po administered as single dose measured after 0.5 hrs; outline: as §3
Rattus norvegicus [12] = assay: Biodistribution in pregnant Sprague-Dawley rat salivary gland at 5 mg/kg, po administered as single dose measured after 48 hrs; outline: as §5
Brain = assay: Biodistribution in female Sprague-Dawley rat brain at 5 mg/kg, po administered as single dose measured after 24 hrs
Outline: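 [14C]Apixaban (1.0 mg/mL, 20 μCi/mL in 0.5% Tween 80 in Labrafil) given as a single oral gavage of 5 mg/kg (100 μCi/kg) to fasted female SD rats, one rat per time point. Carcasses were frozen in hexane/dry ice and cut into 40 µm sagittal sections for QWBA against [14C]glucose standards. Brain radioactivity is reported as µg eq/g, with LLOQ 0.037 µg eq/g.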

Rattus norvegicus [13] = assay: Biodistribution in fetal brain of pregnant Sprague-Dawley rat at 5 mg/kg, po administered as single dose measured after 48 hrs; outline: as §1
Heart = assay: Biodistribution in male Sprague-Dawley rat heart at 5 mg/kg, po administered as single dose measured after 24 hrs
Outline: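 Fasted male SD rats (225-252 g) each received one oral gavage dose of [14C]apixaban, 5 mg/kg (100 μCi/kg), in 0.5% Tween 80/Labrafil vehicle. One rat was killed per time point, from 0.5 to 168 h. Frozen carcasses were cut into 40 µm sagittal whole-body sections and read by QWBA phosphor imaging against [14C]glucose calibrants. Results are in µg apixaban eq/g; BLQ <0.037 µg eq/g.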

Liver = assay: Biodistribution in female Sprague-Dawley rat liver at 5 mg/kg, po administered as single dose measured after 4 hrs; outline: as §1
Spleen = assay: Biodistribution in pregnant Sprague-Dawley rat spleen at 5 mg/kg, po administered as single dose measured after 1 hr
[14] = Cmax in lactating Sprague-Dawley rat milk at 5 mg/kg, po administered as single dose
Outline: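 Lactating SD rats received a single oral gavage of 5 mg/kg (108 μCi/kg) in 0.5% Tween 80/Labrafil. Three rats were sampled per time point at 0.5-24 h. Oxytocin was given sc 15 min before milking under anesthesia. Milk, blood and plasma were counted in duplicate by liquid scintillation for 10 min and expressed as apixaban equivalents.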

Rattus norvegicus [15] = assay: Biodistribution in fetal liver of pregnant Sprague-Dawley rat at 5 mg/kg, po administered as single dose measured after 24 hrs; outline: as §2
Rattus norvegicus [16] = assay: Biodistribution in pregnant Sprague-Dawley rat placenta at 5 mg/kg, po administered as single dose measured after 1 hr

For COc1ccc(-n2nc(C(N)=O)c3c2C(=O)N(c2ccc(N4CCCC[14C]4=O)cc2)CC3)cc1, the Radiolabel recovery (Pancreas [1]) was “Not sampled as not visualised in autoradiograph”, the Radiolabel recovery (Blood) was 0.09 ugequiv/g and the Radiolabel recovery (Rattus norvegicus [2]) was “Not sampled as not visualised in autoradiograph”. It also gave a Radiolabel recovery (Rattus norvegicus [3]) of 0.42 ugequiv/g, a Radiolabel recovery (Muscle tissue) of 0.37 ugequiv/g and a Radiolabel recovery (Lung [4]) of 0.14 ugequiv/g. For the same compound, the Radiolabel recovery (Rattus norvegicus [5]) was “Not detected assumed BLQ”, the Radiolabel recovery (Rattus norvegicus [6]) was 0.72 ugequiv/g and the Radiolabel recovery (Adrenal gland) was 0.9 ugequiv/g. The Radiolabel recovery (Pancreas [7]) was 0.89 ugequiv/g, the Radiolabel recovery (Rattus norvegicus [8]) was 0.48 ugequiv/g and the Radiolabel recovery (Lung [9]) was “Not detected assumed BLQ”. For the same compound, the Radiolabel recovery (Harderian gland) was 0.4 ugequiv/g, the Radiolabel recovery [10] was 3.61 µg/mL and the Radiolabel recovery (Rattus norvegicus [11]) was 0.82 ugequiv/g. The Radiolabel recovery (Rattus norvegicus [12]) was “Not detected assumed BLQ”, the Radiolabel recovery (Brain) was under 0.037 ugequiv/g and the Radiolabel recovery (Rattus norvegicus [13]) was “Not detected assumed BLQ”. The Radiolabel recovery (Heart) was “Not detected assumed BLQ”, the Radiolabel recovery (Liver) was 3.98 ugequiv/g and the Radiolabel recovery (Spleen) was 0.51 ugequiv/g. For the same compound, the Cmax [14] was 8920 ngequiv/g, the Radiolabel recovery (Rattus norvegicus [15]) was “Not sampled as not visualised in autoradiograph” and the Radiolabel recovery (Rattus norvegicus [16]) was 0.74 ugequiv/g.
